Assay results taken from ChEMBL document CHEMBL1649415, “Synthesis, physicochemical characterization, and biological activities of new carnosine derivatives stable in human serum as potential neuroprotective agents” (J Med Chem, 2011).
Activity calls are given as the source filed them. The calls are words filed in the database; no cut-off is given here.

Assays:
[1] = Lipophilicity, log D of the compound by shake-flask technique; assay type: physicochemical; settings: octanol/water
In short: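 Shake-flask at pH 7.4, in phosphate buffer with ionic strength 0.15 M KCl and mutually presaturated n-octanol (4 h). Compound about 0.1 mM in the aqueous phase, shaken about 20 min, then centrifuged. Aqueous concentration measured by UV at 230 nm; at least seven log D determinations per compound.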

Serum = test: Stability of the compound in human serum after 3 hrs; assay type: ADME, cell-free
In short: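 Compound added from a 10 mM aqueous stock to human serum preheated to 37 °C, giving 0.5 mM final, and incubated at 37 ± 0.5 °C. At intervals, aliquots were deproteinized with an equal volume of acetonitrile/0.1% TFA, centrifuged and filtered. Analysis by RP-HPLC on C18 with methanol/20 mM sodium acetate pH 4.5-5 mM SDS (80/20 to 60/40).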

[2] = Antioxidant activity against CuSO4-induced LDL oxidation assessed as delta-lag time at 100 uM by antioxidation assay; assay type: functional
In short: (§1)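 Human plasma LDL (EDTA-treated donor plasma, density 1.019-1.063 g/mL fraction by ultracentrifugation, desalted) diluted in 10 mM phosphate buffer pH 7.4 to 50 µg protein/mL. Compound added at 100 µM final, oxidation started with CuSO4 2.5 µM final at 37 °C. Conjugated dienes followed at 234 nm over 6 h. Lag-time change versus control and propagation rate (ε234 = 29500 M-1 cm-1) derived; mean ± SEM.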

[3] = Antioxidant activity against CuSO4-induced LDL oxidation measured per mg og LDL product assessed as propagation rate of the oxidation at 100 uM by antioxidation assay; assay type: functional; in short: as §1
[4] = Antioxidant activity assessed as 4-hydroxy-trans-2,3-nonenal scavenging activity at 1 mM after 1 hr by HPLC relative to control; assay type: functional
In short: (§2)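 HNE (50 µM final) incubated with compound (1 mM final) in 1 mM phosphate buffer pH 7.4 at 37 °C for up to 24 h. Samples were injected directly onto reverse-phase C18 HPLC to measure remaining HNE. Scavenging % = 100 − (HNE left with scavenger / HNE left in control × 100); mean ± SEM.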

[5] = Antioxidant activity assessed as 4-hydroxy-trans-2,3-nonenal scavenging activity at 1 mM after 6 hrs by HPLC relative to control; assay type: functional; in short: as §2
[6] = Antioxidant activity assessed as 4-hydroxy-trans-2,3-nonenal scavenging activity at 1 mM after 24 hrs by HPLC relative to control; assay type: functional; in short: as §2
[7] = Toxicity in mouse primary hippocampal neuron assessed as adverse effect at 100 uM after 24 hrs; assay type: tissue-based, Hippocampus
Neuron [8] = test: Cytoprotective effect in mouse primary hippocampal neuron assessed as reduction in 4-hydroxy-trans-2,3-nonenal-induced damage at 100 uM after 24 hrs; assay type: functional, Hippocampus; design: scale not given: the % may be the effect or the level left
In short: (§3)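 They were grown 6 days in B-27 neurobasal medium at 37 °C, 5% CO2. Compound (100 µM in medium) was given alone or as pretreatment before HNE 10 µM, for 24 h. Death was scored by trypan blue exclusion against pre-incubation counts; mean ± SEM, n = 4-7, paired t test.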

Neuron [9] = test: Cytoprotective effect in mouse primary hippocampal neuron assessed as reduction in 4-hydroxy-trans-2,3-nonenal-induced neuronal disruption at 100 uM after 24 hrs; assay type: functional, tissue-based; settings: Hippocampus; in short: as §3
[10] = Drug level in Wistar rat brain measured per gram of tissue at 20 mg/kg, iv after 3 hrs; assay type: ADME, organism-based; design: dose 20 mg/kg, route intravenous; settings: read-out: Drug uptake
In short: (§4)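 Male Wistar rats, 200-250 g, given 20 mg/kg i.v. in 0.9% saline; 3 rats per time point, killed at 1.5 or 3 h. Heparinized blood and brain homogenized in equal volume of cold water were deproteinized with acetonitrile/0.1% TFA, centrifuged and filtered. RP-HPLC on C18 with methanol/20 mM sodium acetate pH 4.5-5 mM SDS (70/30), detection 210 and 223 nm; spiked untreated-rat samples used as standards.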

[11] = Drug level in Wistar rat brain measured per gram of tissue at 20 mg/kg, iv after 1.5 hrs; assay type: ADME, organism-based; design: dose 20 mg/kg, route intravenous; settings: read-out: Drug uptake; in short: as §4
[12] = Drug level in Wistar rat blood at 20 mg/kg, iv after 1.5 hrs; assay type: ADME, organism-based; design: dose 20 mg/kg, route intravenous; settings: whole blood, read-out: Drug uptake; in short: as §4

| SMILES | logD [1] | Stability (Serum) | TIME [2] | Activity [3] | Activity [4] | Activity [5] | Activity [6] | Activity [7] | Activity (Neuron [8]) | Activity (Neuron [9]) | concentration at 3 h [10] | concentration at 1.5 h [11] | concentration at 1.5 h [12] |
| --- | --- | --- | --- | --- | --- | --- | --- | --- | --- | --- | --- | --- | --- |
| CCCCCCNC(=O)[C@H](Cc1c[nH]cn1)NC(=O)CCN.O=C(O)C(F)(F)F | -0.88 | Stable | 1.32 h | 6.7 nmol/min | 12% | 35.4% | 75.9% | – | – | – | – | – | – |
| CCCCCCCCCCNC(=O)[C@H](Cc1c[nH]cn1)NC(=O)CCN.O=C(O)C(F)(F)F | 0.85 | Stable | 0.15 h | 21 nmol/min | – | – | – | – | – | – | – | – | – |
| CCCNC(=O)[C@H](Cc1c[nH]cn1)NC(=O)CCN.O=C(O)C(F)(F)F | -2.72 | Stable | 1.13 h | 7.7 nmol/min | 12.5% | 42.7% | 81% | Non-toxic | 40% | Active | 1100 ng/g | 600 ng/g | 260 ng/mL |
| NCCC(=O)N[C@@H](Cc1c[nH]cn1)C(N)=O.O=C(O)C(F)(F)F | – | Stable | 1.07 h | 7.7 nmol/min | 10.2% | 31.6% | 77.7% | – | – | – | – | – | – |
| CCOC[C@H](Cc1c[nH]cn1)NC(=O)CCN.O=C(O)C(F)(F)F | -2.17 | Stable | -0.0667 h | 12.2 nmol/min | 17.9% | 60.7% | 86.2% | – | – | – | – | – | – |
| NCCC(=O)N[C@@H](Cc1c[nH]cn1)C(=O)NCc1ccccc1.O=C(O)C(F)(F)F | -1.76 | Stable | 1.42 h | 5.2 nmol/min | 7.2% | 29.3% | 72.8% | – | – | – | – | – | – |
| CCCCCCCCCCCCNC(=O)[C@H](Cc1c[nH]cn1)NC(=O)CCN.O=C(O)C(F)(F)F | 0.93 | Stable | -0.05 h | 14.5 nmol/min | – | – | – | – | – | – | – | – | – |
| CCCCOc1ccc(CNC(=O)[C@H](Cc2c[nH]cn2)NC(=O)CCN)cc1.O=C(O)C(F)(F)F | -0.13 | Stable | 0.817 h | 10 nmol/min | 8.8% | 32.6% | 80.7% | – | – | – | – | – | – |
| NCCC(=O)N[C@@H](Cc1c[nH]cn1)C(=O)O [CARNOSINE] | – | – | 1.12 h | 5.8 nmol/min | 20.4% | 59.6% | 88.8% | – | 6% | – | – | – | – |
| CNC(=O)[C@H](Cc1c[nH]cn1)NC(=O)CCN.O=C(O)C(F)(F)F | – | Stable | 1.25 h | 6.8 nmol/min | 8% | 35.2% | 75.4% | – | – | – | – | – | – |
| CCCCCCCCNC(=O)[C@H](Cc1c[nH]cn1)NC(=O)CCN.O=C(O)C(F)(F)F | -0.23 | Stable | 0.717 h | 11.8 nmol/min | 12.8% | 49.7% | 86.7% | – | – | – | – | – | – |
| CCCCNC(=O)[C@H](Cc1c[nH]cn1)NC(=O)CCN.O=C(O)C(F)(F)F | -2.01 | Stable | 1.37 h | 5.7 nmol/min | 12.5% | 36.2% | 75.2% | – | – | – | – | – | – |
| NCCC(=O)N[C@@H](Cc1c[nH]cn1)C(=O)NCC1CCCCC1.O=C(O)C(F)(F)F | -0.94 | Stable | 1.42 h | 5.6 nmol/min | 12.8% | 28.2% | 62.5% | – | – | – | – | – | – |
| CCNC(=O)[C@H](Cc1c[nH]cn1)NC(=O)CCN.O=C(O)C(F)(F)F | – | Stable | 1.13 h | 7 nmol/min | 8.4% | 32.9% | 70.9% | – | – | – | – | – | – |
| NCCC(=O)N[C@@H](Cc1cnc[nH]1)C(=O)O [CARNOSINE] | – | Stable | – | – | – | – | – | Non-toxic | – | – | – | – | – |
